In ChEMBL document CHEMBL4627348, “Synthesis of (1,3,4-thiadiazol-2-yl)-acrylamide derivatives as potential antitumor agents against acute leukemia cells” (Bioorg Med Chem Lett, 2020):
Calls of active or inactive are those of the source. No cut-off for these calls is given here.

Legend:
[1] = Cytotoxicity against HEK293T cells assessed as growth inhibition at 20 uM after 48 hrs by CCK8 assay relative to control; type: cell-based, HEK-293T; conditions: human, HEK293T cells; read-out: GI
Procedure, shortened: (§1)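 Single-dose screen at 20 μM in RS4;11 (human ALL), HL-60 (human promyelocytic leukemia) and HEK293T (normal-cell model). Cells exposed 48 h, viability read by CCK-8, growth inhibition ratio expressed relative to control.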

HL-60 = assay: Antiproliferative activity against human HL60 cells assessed as growth inhibition at 20 uM after 48 hrs by CCK-8 assay relative to control; type: functional; conditions: for inhibition of growth at 20 µM: HL-60, 48 h, read-out: GI; procedure, shortened: as §1
RS4-11 = assay: Antiproliferative activity against human RS4:11 cells assessed as growth inhibition at 20 uM after 48 hrs by CCK-8 assay relative to control; type: functional; conditions: for inhibition of growth at 20 µM: RS4-11, 48 h, read-out: GI; procedure, shortened: as §1

| Structure (SMILES) | inhibition at 48 h, 20 µM [1] [%] | inhibition of growth at 20 µM (HL-60) [%] | inhibition of growth at 20 µM (RS4-11) [%] | growth inhibition (GI) (HL-60) | growth inhibition (GI) (RS4-11) |
| --- | --- | --- | --- | --- | --- |
| N#C/C(=C\c1ccccc1OS(=O)(=O)c1ccc([N+](=O)[O-])cc1)C(=O)Nc1nnc(Cc2ccc(Cl)cc2)s1 | 19 | 34 | 66 |  |  |
| N#C/C(=C\c1ccccc1OS(=O)(=O)c1ccc([N+](=O)[O-])cc1)C(=O)Nc1nnc(Cc2ccc(F)cc2)s1 | 8 | 18 | 55 |  |  |
| N#C/C(=C\c1cccc(NS(=O)(=O)c2ccc(F)cc2)c1)C(=O)Nc1nnc(-c2cccs2)s1 | 29 |  | 22 | inactive |  |
| Cc1ccc(S(=O)(=O)Oc2cccc(/C=C(\C#N)C(=O)Nc3nnc(-c4ccccc4)s3)c2)cc1 | 52 | 63 | 35 |  |  |
| N#C/C(=C\c1ccccc1OS(=O)(=O)c1ccc([N+](=O)[O-])cc1)C(=O)Nc1nnc(-c2cccs2)s1 | 33 | 23 | 40 |  |  |
| N#C/C(=C\c1ccccc1OS(=O)(=O)c1ccc(F)cc1)C(=O)Nc1nnc(Cc2ccccc2)s1 | 6 | 22 | 69 |  |  |
| COc1ccc(Cc2nnc(NC(=O)/C(C#N)=C/c3ccccc3OS(=O)(=O)c3ccc(C)cc3)s2)cc1 | 21 | 25 | 70 |  |  |
| Cc1ccc(S(=O)(=O)Oc2ccccc2/C=C(\C#N)C(=O)Nc2nnc(Cc3ccc(F)cc3)s2)cc1 | 16 |  | 72 | inactive |  |
| N#C/C(=C\c1ccccc1OS(=O)(=O)c1ccc(Cl)cc1)C(=O)Nc1nnc(Cc2ccc(F)cc2)s1 | 6 | 20 | 68 |  |  |
| COc1ccc(Cc2nnc(NC(=O)/C(C#N)=C/c3ccccc3OS(=O)(=O)c3ccccc3[N+](=O)[O-])s2)cc1 | 18 | 25 | 68 |  |  |
| N#C/C(=C\c1ccccc1OS(=O)(=O)c1ccc(Cl)cc1)C(=O)Nc1nnc(Cc2cccc(F)c2)s1 | 29 | 42 | 71 |  |  |
| N#C/C(=C\c1ccccc1OS(=O)(=O)c1ccc(F)cc1)C(=O)Nc1nnc(Cc2cccc3ccccc23)s1 | 15 | 12 | 68 |  |  |
| N#C/C(=C\c1ccccc1OS(=O)(=O)c1ccc(Cl)cc1)C(=O)Nc1nnc(-c2cccs2)s1 | 46 | 17 | 22 |  |  |
| COc1ccc(Cc2nnc(NC(=O)/C(C#N)=C/c3ccccc3OS(=O)(=O)c3ccc(F)cc3)s2)cc1 | 6 | 25 | 80 |  |  |
| Cc1ccc(S(=O)(=O)Oc2ccccc2/C=C(\C#N)C(=O)Nc2nnc(Cc3cccc(F)c3)s2)cc1 | 9 | 11 | 56 |  |  |
| Cc1ccc(S(=O)(=O)Oc2ccccc2/C=C(\C#N)C(=O)Nc2nnc(Cc3cccc4ccccc34)s2)cc1 | 23 | 19 | 73 |  |  |
| Cc1ccc(Cc2nnc(NC(=O)/C(C#N)=C/c3ccccc3OS(=O)(=O)c3ccc(C)cc3)s2)cc1 | 22 | 17 | 66 |  |  |
| Cc1ccc(S(=O)(=O)Oc2ccccc2/C=C(\C#N)C(=O)Nc2nnc(Cc3ccc(Cl)cc3)s2)cc1 | 20 | 15 | 69 |  |  |

| Structure (SMILES) | inhibition at 48 h, 20 µM [1] [%] | inhibition of growth at 20 µM (HL-60) [%] | inhibition of growth at 20 µM (RS4-11) [%] | growth inhibition (GI) (HL-60) | growth inhibition (GI) (RS4-11) |
| --- | --- | --- | --- | --- | --- |
| N#C/C(=C\c1ccccc1OS(=O)(=O)c1ccccc1[N+](=O)[O-])C(=O)Nc1nnc(Cc2ccc(F)cc2)s1 | 6 | 35 | 61 |  |  |
| Cc1ccc(S(=O)(=O)Oc2cccc(/C=C(\C#N)C(=O)Nc3nnc(-c4ccccc4Cl)s3)c2)cc1 | 55 | 67 | 44 |  |  |
| N#C/C(=C\c1ccccc1OS(=O)(=O)c1ccc(Cl)cc1)C(=O)Nc1nnc(Cc2ccc(Cl)cc2)s1 | 14 | 15 | 64 |  |  |
| Cc1ccc(Cc2nnc(NC(=O)/C(C#N)=C/c3ccccc3OS(=O)(=O)c3ccc([N+](=O)[O-])cc3)s2)cc1 | 9 | 17 | 64 |  |  |
| N#C/C(=C\c1ccccc1OS(=O)(=O)c1ccc(OC(F)(F)F)cc1)C(=O)Nc1nnc(-c2cccs2)s1 | 42 | 48 | 39 |  |  |
| Cc1nnc(NC(=O)/C(C#N)=C/c2cccc(OS(C)(=O)=O)c2)s1 | 20 | 20 | 33 |  |  |
| N#C/C(=C\c1ccccc1OS(=O)(=O)c1ccc([N+](=O)[O-])cc1)C(=O)Nc1nnc(Cc2cccc3ccccc23)s1 | 25 | 18 | 58 |  |  |
| Cc1ccc(Cc2nnc(NC(=O)/C(C#N)=C/c3ccccc3OS(=O)(=O)c3ccc(Cl)cc3)s2)cc1 | 8 | 38 | 72 |  |  |
| N#C/C(=C\c1ccccc1OS(=O)(=O)c1ccc(F)cc1)C(=O)Nc1nnc(Cc2ccc(Cl)cc2)s1 | 14 | 20 | 64 |  |  |
| N#C/C(=C\c1ccccc1OS(=O)(=O)c1ccc(Cl)cc1)C(=O)Nc1nnc(Cc2ccccc2)s1 | 25 | 26 | 73 |  |  |
| N#C/C(=C\c1ccccc1OS(=O)(=O)c1ccc(F)cc1)C(=O)Nc1nnc(Cc2cccc(F)c2)s1 | 17 | 22 | 72 |  |  |
| N#C/C(=C\c1ccccc1OS(=O)(=O)c1ccccc1[N+](=O)[O-])C(=O)Nc1nnc(Cc2ccc(Cl)cc2)s1 | 20 | 19 | 65 |  |  |
| N#C/C(=C\c1cccc(OS(=O)(=O)c2cccs2)c1)C(=O)Nc1nnc(-c2cccs2)s1 | 50 | 30 |  |  | inactive |
| Cc1ccc(Cc2nnc(NC(=O)/C(C#N)=C/c3ccccc3OS(=O)(=O)c3ccc(F)cc3)s2)cc1 | 11 | 11 | 73 |  |  |
| N#C/C(=C\c1ccccc1OS(=O)(=O)c1ccccc1[N+](=O)[O-])C(=O)Nc1nnc(Cc2ccccc2)s1 | 10 | 12 | 71 |  |  |
| Cc1ccc(S(=O)(=O)Oc2ccccc2/C=C(\C#N)C(=O)Nc2nnc(Cc3ccccc3)s2)cc1 | 15 | 16 | 69 |  |  |
| CS(=O)(=O)Oc1ccc(/C=C(\C#N)C(=O)Nc2nnc(-c3cccs3)s2)cc1 | 19 |  | 13 | inactive |  |
| Cc1ccc(Cc2nnc(NC(=O)/C(C#N)=C/c3ccccc3OS(=O)(=O)c3ccccc3[N+](=O)[O-])s2)cc1 | 6 | 33 |  |  | inactive |
